Counter-ions that a name gives are not always drawn.
Legend:
KU812 cell line = experiment: Cytotoxicity against human KU812 cells assessed as reduction in cell viability after 48 hrs by MTT assay; format: functional, cell-based; conditions: KU812, 48 h
CDK2/Cyclin A2 = CDK2/Cyclin A2 (Homo sapiens, UniProt P24941); experiment: Inhibition of human CDK2/CyclinA using histone H1 as substrate after 30 mins by ADP-Glo reagent based luminescence assay; format: protein-complex assay
[1] = biological target: Serine/threonine-protein kinase pim-1 (Homo sapiens, UniProt P11309); experiment: Inhibition of recombinant human Pim1 expressed in bacterial expression system using histone H1 as substrate after 30 mins by ADP-Glo reagent based luminescence assay
Outline: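 Recombinant human Pim-1 (bacterially expressed) with histone H1 at 0.8 µg/µL, 10 µM ATP, in 40 mM Tris pH 7.5, 20 mM MgCl₂ and 0.1 mg/mL BSA, for 30 min at 30 °C. ADP-Glo reagent stops the reaction (50 min, rt), then detection reagent is added (1 h, rt) and luminescence is read.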

[2] = biological target: T1, Serine/threonine-protein kinase haspin (Homo sapiens, UniProt Q8TF76); experiment: Inhibition of recombinant human haspin kinase domain (470 to 798 residues) expressed in bacterial expression system using histone H3 peptide as substrate after 30 mins by ADP-Glo reagent based luminescence assay
T1 sequence (Q8TF76 whole entry): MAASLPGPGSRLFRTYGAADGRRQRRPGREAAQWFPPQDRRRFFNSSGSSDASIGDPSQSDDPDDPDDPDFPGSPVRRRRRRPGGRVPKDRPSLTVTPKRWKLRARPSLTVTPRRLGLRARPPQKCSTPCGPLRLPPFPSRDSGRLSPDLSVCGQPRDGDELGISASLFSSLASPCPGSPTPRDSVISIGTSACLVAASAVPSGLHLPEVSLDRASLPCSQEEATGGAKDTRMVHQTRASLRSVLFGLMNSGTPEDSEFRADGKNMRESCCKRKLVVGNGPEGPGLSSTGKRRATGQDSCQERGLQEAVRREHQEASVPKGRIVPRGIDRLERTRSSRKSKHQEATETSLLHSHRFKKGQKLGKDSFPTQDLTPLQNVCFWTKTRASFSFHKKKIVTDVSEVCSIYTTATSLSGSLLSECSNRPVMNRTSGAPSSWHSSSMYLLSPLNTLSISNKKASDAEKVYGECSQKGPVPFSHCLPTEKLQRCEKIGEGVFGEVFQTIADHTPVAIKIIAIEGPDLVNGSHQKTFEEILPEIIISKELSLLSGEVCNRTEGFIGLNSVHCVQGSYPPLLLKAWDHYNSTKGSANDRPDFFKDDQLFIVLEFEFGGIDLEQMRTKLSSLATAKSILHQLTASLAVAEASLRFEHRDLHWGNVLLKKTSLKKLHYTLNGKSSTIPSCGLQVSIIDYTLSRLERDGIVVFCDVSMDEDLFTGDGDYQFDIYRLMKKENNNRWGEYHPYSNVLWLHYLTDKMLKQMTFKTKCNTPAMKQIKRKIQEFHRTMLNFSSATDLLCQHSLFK

[3] = biological target: Dual specificity tyrosine-phosphorylation-regulated kinase 1A (Rattus norvegicus, UniProt Q63470)
[4] = biological target: Glycogen synthase kinase-3 (Sus scrofa, UniProt B2LUN4+I6LNT8)
CDK9/cyclin T1 = CDK9/cyclin T1 (Homo sapiens, UniProt P50750); experiment: Inhibition of recombinant human CDK9/CyclinT expressed in baculovirus infected Sf9 insect cells using YSPTSPSYSPTSPSYSPTSPSKKKK as substrate after 30 mins by ADP-Glo reagent based luminescence assay
[5] = biological target: Dual specificity protein kinase CLK1 (Mus musculus, UniProt P22518)
Dual specificity protein kinase CLK1, sequence (P22518 whole entry): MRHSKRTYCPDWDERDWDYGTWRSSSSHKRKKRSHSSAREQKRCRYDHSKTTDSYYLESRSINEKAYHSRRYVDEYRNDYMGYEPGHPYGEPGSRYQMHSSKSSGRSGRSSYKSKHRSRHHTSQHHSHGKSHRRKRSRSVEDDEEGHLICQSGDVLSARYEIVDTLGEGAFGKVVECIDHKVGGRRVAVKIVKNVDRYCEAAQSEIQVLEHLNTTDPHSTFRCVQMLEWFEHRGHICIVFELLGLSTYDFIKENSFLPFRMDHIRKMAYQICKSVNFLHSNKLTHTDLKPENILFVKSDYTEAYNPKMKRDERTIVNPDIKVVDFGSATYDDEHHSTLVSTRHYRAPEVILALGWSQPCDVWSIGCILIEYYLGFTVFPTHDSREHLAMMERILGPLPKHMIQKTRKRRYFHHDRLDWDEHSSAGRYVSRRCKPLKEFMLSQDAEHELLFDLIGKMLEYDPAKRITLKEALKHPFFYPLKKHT

Serine/threonine-protein kinase pim-1, sequence (P11309 whole entry): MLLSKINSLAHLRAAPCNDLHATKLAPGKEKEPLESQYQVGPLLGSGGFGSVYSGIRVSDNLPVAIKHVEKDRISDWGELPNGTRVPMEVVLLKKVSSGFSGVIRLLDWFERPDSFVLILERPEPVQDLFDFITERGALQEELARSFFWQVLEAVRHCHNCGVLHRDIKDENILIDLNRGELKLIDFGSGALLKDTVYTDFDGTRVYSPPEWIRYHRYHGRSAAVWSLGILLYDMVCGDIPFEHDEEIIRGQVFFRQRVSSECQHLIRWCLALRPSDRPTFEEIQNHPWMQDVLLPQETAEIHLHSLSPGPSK
CDK9/cyclin T1, sequence (O60563 whole entry): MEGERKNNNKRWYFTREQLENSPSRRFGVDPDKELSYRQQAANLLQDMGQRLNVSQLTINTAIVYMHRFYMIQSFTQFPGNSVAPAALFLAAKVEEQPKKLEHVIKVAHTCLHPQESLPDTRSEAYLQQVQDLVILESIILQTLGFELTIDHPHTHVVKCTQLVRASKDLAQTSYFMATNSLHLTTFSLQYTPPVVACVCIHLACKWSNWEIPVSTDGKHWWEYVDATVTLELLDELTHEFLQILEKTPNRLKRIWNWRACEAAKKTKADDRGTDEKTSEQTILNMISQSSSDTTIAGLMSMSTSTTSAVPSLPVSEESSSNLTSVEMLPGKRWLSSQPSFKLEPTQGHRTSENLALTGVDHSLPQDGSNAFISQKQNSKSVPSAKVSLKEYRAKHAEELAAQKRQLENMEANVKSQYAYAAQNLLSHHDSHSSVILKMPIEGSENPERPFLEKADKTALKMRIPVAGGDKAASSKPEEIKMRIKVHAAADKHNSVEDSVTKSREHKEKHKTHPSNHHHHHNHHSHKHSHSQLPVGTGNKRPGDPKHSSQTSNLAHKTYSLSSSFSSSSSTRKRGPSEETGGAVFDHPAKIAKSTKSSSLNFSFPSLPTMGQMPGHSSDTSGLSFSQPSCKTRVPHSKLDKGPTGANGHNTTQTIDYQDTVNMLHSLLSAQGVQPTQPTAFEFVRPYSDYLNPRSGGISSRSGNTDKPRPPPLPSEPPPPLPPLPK
CDK9/cyclin T1, sequence (P50750 whole entry): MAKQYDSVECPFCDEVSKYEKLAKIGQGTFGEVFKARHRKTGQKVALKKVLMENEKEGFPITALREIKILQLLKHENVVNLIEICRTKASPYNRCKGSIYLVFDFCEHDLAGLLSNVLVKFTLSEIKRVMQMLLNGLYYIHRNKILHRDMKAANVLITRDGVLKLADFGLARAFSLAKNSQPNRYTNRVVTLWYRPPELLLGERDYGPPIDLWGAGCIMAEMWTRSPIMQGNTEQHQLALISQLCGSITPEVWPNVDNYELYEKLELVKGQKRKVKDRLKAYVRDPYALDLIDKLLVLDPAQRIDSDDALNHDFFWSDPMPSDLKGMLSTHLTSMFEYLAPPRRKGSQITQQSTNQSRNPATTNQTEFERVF

IC50 [1] [µM]	SMILES	EC50 (KU812 cell line) [µM]	IC50 (CDK2/Cyclin A2) [µM]	IC50 [2] [µM]	IC50 [3] [µM]	IC50 [4] [µM]	IC50 (CDK9/cyclin T1) [µM]	IC50 [5] [µM]
> 10	CCOC(=O)c1nc2ccccc2nc1Nc1ccc(N)cc1	–	–	–	–	–	–	–
> 10	CCOC(=O)c1nc2ccccc2nc1Nc1cccc(O)c1	–	–	–	–	–	–	–
> 10	CCOC(=O)c1nc2ccccc2nc1Nc1ccc(O)cc1	–	–	–	–	–	–	–
> 10	CCOC(=O)c1nc2ccccc2nc1Nc1ccc(C2CCN(C)CC2)cc1	–	–	–	–	–	–	–
> 10	NC(=O)c1nc2ccccc2nc1Nc1cccc(N2CCOCC2)c1	–	–	–	–	–	–	–
> 10	CN1CCC(c2ccc(Nc3nc4ccccc4nc3C(=O)O)cc2)CC1	–	–	–	–	–	–	–
> 10	CCOC(=O)c1nc2ccccc2nc1Nc1ccccc1O	–	–	–	–	–	–	–
> 10	CCOC(=O)c1nc2ccccc2nc1Nc1cccc(N2CCOCC2)c1	–	–	–	–	–	–	–
> 10	CCOC(=O)c1nc2ccccc2nc1Nc1ccc2[nH]ccc2c1	–	–	–	–	–	–	–
> 10	CCOC(=O)c1nc2ccccc2nc1Nc1cccc(N)c1	–	–	–	–	–	–	–

More lines, now with the values behind:

SMILES	IC50 [1] [µM]	EC50 (KU812 cell line) [µM]	IC50 (CDK2/Cyclin A2) [µM]	IC50 [2] [µM]	IC50 [3] [µM]	IC50 [4] [µM]	IC50 (CDK9/cyclin T1) [µM]	IC50 [5] [µM]
O=C(O)c1nc2ccccc2nc1Nc1cccc(N2CCOCC2)c1	1.01	57.3	> 10	> 10	> 10	> 10	> 10	> 10
Nc1ccc(Nc2nc3ccccc3nc2C(=O)O)cc1	> 10	–	–	–	–	–	–	–
O=C(O)c1nc2ccccc2nc1Nc1cccc(O)c1	–	38.9	> 10	> 10	–	> 10	> 10	> 10
Nc1cccc(Nc2nc3ccccc3nc2C(=O)[O-])c1.[K+]	2.8	63.8	> 10	> 10	1.67	> 10	> 10	> 10
O=C(O)c1nc2ccccc2nc1Nc1ccccc1O	0.76	178	> 10	> 10	0.74	> 10	> 10	> 10
O=C(O)c1nc2ccccc2nc1Nc1ccc2[nH]ccc2c1	> 10	–	–	–	–	–	–	–
Cc1ccc(NC(=O)c2ccc(CN3CCN(C)CC3)cc2)cc1Nc1nccc(-c2cccnc2)n1 [IMATINIB MESYLATE]	–	0.6	–	–	–	–	–	–
O=C(O)c1nc2ccccc2nc1Nc1ccc(O)cc1	0.29	41.7	> 10	> 10	0.098	> 10	> 10	> 10

Reference: ChEMBL document CHEMBL4152267, “Structure-based design of novel quinoxaline-2-carboxylic acids and analogues as Pim-1 inhibitors” (Eur J Med Chem, 2018)
